How the values were obtained:
Hs-578T [1] = test: Antiproliferative activity against human Hs-578T cells assessed as cell growth at 0.000001 M incubated for 48 hrs by SRB assay relative to control; type: functional; settings: read-out: Activity
Method in brief: (§1)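 NCI-60 five-dose mode, 10^-4 to 10^-8 M in 10-fold steps. RPMI 1640, 5% FBS, 2 mM L-glutamine; 24 h preincubation, then 48 h drug exposure at 37 °C. Stocks in DMSO at 400× the top concentration, diluted in medium with gentamicin. TCA fixation, SRB staining, absorbance at 515 nm. Percent growth from time-zero (Tz), control (C) and test (Ti) readings.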

SNB-19 = test: Antiproliferative activity against human SNB-19 cells assessed as cell growth at 0.0001 M incubated for 48 hrs by SRB assay relative to control; type: functional; settings: read-out: Activity
MDA-MB-468 [2] = test: Antiproliferative activity against human MDA-MB-468 cells assessed as cell growth inhibition by measuring lethal concentration incubated for 48 hrs by sulforhodamine B assay; type: functional; settings: read-out: LC50 (the source's name)
SR = test: Antiproliferative activity against human SR cells assessed as cell growth at 0.0000001 M incubated for 48 hrs by SRB assay relative to control; type: functional; settings: dose 100 nM, read-out: Activity
OVCAR-8 = test: Antiproliferative activity against human OVCAR-8 cells assessed as cell growth at 0.000001 M incubated for 48 hrs by SRB assay relative to control; type: functional; settings: read-out: Activity
A549 = test: Antiproliferative activity against human A549 cells assessed as cell growth at 0.00000001 M incubated for 48 hrs by SRB assay relative to control; type: functional; settings: dose 10 nM, read-out: Activity
Method in brief: (§2)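 NCI-60 five-dose screen over 10^-4–10^-8 M (10-fold dilutions). Cells grown in RPMI 1640 with 5% FBS and 2 mM L-glutamine, seeded at 5,000–40,000 cells/well and preincubated 24 h. Drug from DMSO stock, 48 h at 37 °C, 5% CO2. Adherent cells TCA-fixed and stained with 0.4% SRB; A515 read. Percent growth = (Ti−Tz)/(C−Tz)×100, or (Ti−Tz)/Tz×100 when Ti<Tz.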

LOX IMVI = test: Antiproliferative activity against human LOX IMVI cells assessed as cell growth at 0.000001 M incubated for 48 hrs by SRB assay relative to control; type: functional; settings: read-out: Activity
HOP-62 = test: Antiproliferative activity against human HOP-62 cells assessed as cell growth at 0.000001 M incubated for 48 hrs by SRB assay relative to control; type: functional; settings: read-out: Activity
Method in brief: (§3)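 NCI-60 five-dose screen (10^-4 to 10^-8 M). Cells grown in RPMI 1640 with 5% FBS and 2 mM L-glutamine, plated at 5,000-40,000 cells/well and preincubated 24 h. Drug given from DMSO stock, then 48 h at 37 °C, 5% CO2. For adherent lines, cells fixed with cold TCA, SRB-stained and read at 515 nm. Percent growth taken against time-zero and untreated control.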

MDA-MB-231 [3] = test: Antiproliferative activity against human MDA-MB-231 cells assessed as cell growth at 0.00000001 M incubated for 48 hrs by SRB assay relative to control; type: functional; settings: dose 10 nM, read-out: Activity
UACC-257 [4] = test: Antiproliferative activity against human UACC-257 cells assessed as cell growth at 0.0001 M incubated for 48 hrs by SRB assay relative to control; type: functional; settings: read-out: Activity
RXF 393 = test: Antiproliferative activity against human RXF 393 cells assessed as cell growth at 0.0001 M incubated for 48 hrs by SRB assay relative to control; type: functional; settings: read-out: Activity
CAKI-1 = test: Antiproliferative activity against human CAKI-1 cells assessed as cell growth at 0.000001 M incubated for 48 hrs by SRB assay relative to control; type: functional; settings: read-out: Activity; method in brief: as §2
DU-145 = test: Antiproliferative activity against human DU-145 cells assessed as cell growth at 0.0000001 M incubated for 48 hrs by SRB assay relative to control; type: functional; settings: dose 100 nM, read-out: Activity; method in brief: as §2
U-251 = test: Antiproliferative activity against human U-251 cells assessed as cell growth inhibition by measuring lethal concentration incubated for 48 hrs by sulforhodamine B assay; type: functional; settings: read-out: LC50 (the source's name)
Method in brief: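 NCI-60 five-dose screen (10^-4 to 10^-8 M, 10-fold dilutions; DMSO stocks). Cells in RPMI 1640 with 5% FBS and 2 mM L-glutamine, preincubated 24 h, then exposed 48 h at 37 °C, 5% CO2. Fixed with cold TCA, stained with 0.4% SRB, absorbance read at 515 nm. Time-zero plates used as reference. LC50 taken from [(Ti-Tz)/Tz]×100 […].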

UACC-257 [5] = test: Growth inhibition against human UACC-257 cells assessed as total growth inhibitory concentration incubated for 48 hrs by sulforhodamine B assay; type: functional
SNB-75 = test: Growth inhibition against human SNB-75 cells incubated for 48 hrs by sulforhodamine B assay; type: functional
HCT-116 = test: Antiproliferative activity against human HCT-116 cells assessed as cell growth at 0.00001 M incubated for 48 hrs by SRB assay relative to control; type: functional; settings: read-out: Activity; method in brief: as §3
SF-295 = test: Antiproliferative activity against human SF-295 cells assessed as cell growth at 0.0001 M incubated for 48 hrs by SRB assay relative to control; type: functional; settings: read-out: Activity
Hs-578T [6] = test: Antiproliferative activity against human Hs-578T cells assessed as cell growth at 0.0000001 M incubated for 48 hrs by SRB assay relative to control; type: functional; settings: dose 100 nM, read-out: Activity; method in brief: as §1
SK-MEL-2 = test: Antiproliferative activity against human SK-MEL-2 cells assessed as cell growth at 0.0001 M incubated for 48 hrs by SRB assay relative to control; type: functional; settings: read-out: Activity
MDA-MB-468 [7] = test: Growth inhibition against human MDA-MB-468 cells incubated for 48 hrs by sulforhodamine B assay; type: functional
EKVX = test: Antiproliferative activity against human EKVX cells assessed as cell growth at 0.00000001 M incubated for 48 hrs by SRB assay relative to control; type: functional; settings: dose 10 nM, read-out: Activity; method in brief: as §3
HT-29 = test: Antiproliferative activity against human HT-29 cells assessed as cell growth at 0.00001 M incubated for 48 hrs by SRB assay relative to control; type: functional; settings: read-out: Activity; method in brief: as §3
MOLT-4 = test: Antiproliferative activity against human MOLT-4 cells assessed as cell growth at 0.0000001 M incubated for 48 hrs by SRB assay relative to control; type: functional; settings: dose 100 nM, read-out: Activity
NCI-H522 = test: Antiproliferative activity against human NCI-H522 cells assessed as cell growth at 0.000001 M incubated for 48 hrs by SRB assay relative to control; type: functional; settings: read-out: Activity
ACHN = test: Antiproliferative activity against human ACHN cells assessed as cell growth inhibition by measuring lethal concentration incubated for 48 hrs by sulforhodamine B assay; type: functional; settings: read-out: LC50 (the source's name)
Calf thymus DNA = test: Binding affinity to calf thymus DNA assessed as binding constant by Benesi-Hildebrand equation based UV-vis spectrophotometric method; type: nucleic-acid assay; settings: Bos taurus
OVCAR-4 = test: Antiproliferative activity against human OVCAR-4 cells assessed as cell growth at 0.0001 M incubated for 48 hrs by SRB assay relative to control; type: functional; settings: read-out: Activity
MDA-MB-231 [8] = test: Antiproliferative activity against human MDA-MB-231 cells assessed as cell growth at 0.00001 M incubated for 48 hrs by SRB assay relative to control; type: functional; settings: read-out: Activity
COLO 205 = test: Antiproliferative activity against human COLO 205 cells assessed as cell growth at 0.000001 M incubated for 48 hrs by SRB assay relative to control; type: functional; settings: read-out: Activity; method in brief: as §2

Row | SMILES | growth at 1 µM (Hs-578T [1]) [%] | growth at 100 µM (SNB-19) [%] | CC50 (MDA-MB-468 [2]) [µM] | growth at 0.1 µM (SR) [%] | growth at 1 µM (OVCAR-8) [%] | growth at 0.01 µM (A549) [%] | growth at 1 µM (LOX IMVI) [%] | growth at 1 µM (HOP-62) [%] | growth at 0.01 µM (MDA-MB-231 [3]) [%] | growth at 100 µM (UACC-257 [4]) [%] | growth at 100 µM (RXF 393) [%] | growth at 1 µM (CAKI-1) [%] | growth at 0.1 µM (DU-145) [%] | CC50 (U-251) [µM] | TGI (UACC-257 [5]) [µM] | GI50 (SNB-75) [µM] | growth at 10 µM (HCT-116) [%] | growth at 100 µM (SF-295) [%] | growth at 0.1 µM (Hs-578T [6]) [%] | growth at 100 µM (SK-MEL-2) [%] | also measured
1 | COc1ccc(-c2cn3ccnc3c(-c3ccc4ncn(C5CCCCC5)c4c3)n2)cc1 | 53 | 15 | > 100 | 91 | 92 | 102 | 44 | 52 | 99 | 55 | 19 | 44 | 102 | > 100 | > 100 | 0.733 | -15 | 2 | 102 | 3 | GI50 (MDA-MB-468 [7]): 0.863 µM; growth at 0.01 µM (EKVX): 87%; growth at 10 µM (HT-29): -5%; growth at 0.1 µM (MOLT-4): 109%; growth at 1 µM (NCI-H522): 28%; CC50 (ACHN): > 100 µM; Kb (Calf thymus DNA): 3.34 10^4/M; growth at 100 µM (OVCAR-4): 57%; growth at 10 µM (MDA-MB-231 [8]): 12%; growth at 1 µM (COLO 205): 76%
2 | c1ccc(Cn2cnc3ccc(-c4nc(-c5ccc6c(c5)ncn6C5CCCCC5)cn5ccnc45)cc32)cc1 | 88 | 32 | > 100 | 98 | 102 | 105 | 88 | 82 | 102 | -27 | -33 | 71 | 98 | > 100 | 4.31 | 1.19 | -74 | -38 | 104 | -33 | GI50 (MDA-MB-468 [7]): 1.92 µM; growth at 0.01 µM (EKVX): 89%; growth at 10 µM (HT-29): -48%; growth at 0.1 µM (MOLT-4): 114%; growth at 1 µM (NCI-H522): 88%; CC50 (ACHN): > 100 µM; Kb (Calf thymus DNA): 3.18 10^4/M; growth at 100 µM (OVCAR-4): 14%; growth at 10 µM (MDA-MB-231 [8]): -63%; growth at 1 µM (COLO 205): 92%
